Screens from PubChem BioAssay.
Myeloid diff 2: promotes myeloid progenitor differentiation. ER-HoxA9 myeloid progenitors, lysozyme-GFP differentiation, flow cytometry. calls only at 10 µM. 1% of 360,000 active. AID 624256;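 active means normalized GFP-positive differentiation at or above the plate's own cutoff, the solvent-only control mean plus 3 SD; inconclusive means no clear call, values can overlap the other calls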;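 further: cells exposed to compound for four days before flow analysis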
T cell HTS: modulates CD8 T cell binding to vesicles; 0.068% of 330,000 active; 2C CD8+ T cell-vesicle binding, flow cytometry; hits give low values; AID 2052; response (vesicle binding), % at 7 µM;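 active means response, share of CD8 T cells binding vesicles, and their 90th percentile fluorescence all below set limits, cut at about 80% in these data, passing the limit was not always enough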;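 further: values below 100% mean blocked vesicle binding to the CD8+ T cells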
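Also added: QL9-peptide-loaded Drosophila micro-vesicles bearing Ld, ICAM-1 and B7-1; Test system: purified 2C TCR transgenic mouse naive CD8+ T cells; Measured by: cytometric PE anti-B7-1 and Alexa647 anti-CD8 signals after 1% paraformaldehyde fixation; Timing: binding step 1.5 h, 37 °C, antibody labelling 20 min, ice.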
Pemphigus Ab inh: human desmoglein-3 autoantibody binding inhibition; P32926; DSG3-coupled beads, scFv-anti-DSG3-GFP binding, flow cytometry; hits give low values; binding (percent of control), % at 10 µM; 0.48% of 310,000 active; AID 588358;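 active means binding more than 3 SD below its plate's average and above zero; inconclusive means below that plate limit but binding exactly zero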;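 further: hits lower antibody fragment binding to DSG3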
Vif imaging: HIV Vif inhibition | HEK293T cells, Vif self-association by quenched fluorescence, imaging, 24 h | 0.35% of 340,000 active | AID 602346 | inhibition, % at 7.49 µM; in the data active means inhibition above about 50%, passing the limit was not always enough; inconclusive means no clear call, values can overlap the other calls; inactive means below about 31%
Each line names hits and unclear results; the compound was inactive in the other large screens. Hits are enriched below; roughly 1.7% of the tested compounds scored in any of these assays.

COC(=O)c1ccc(NC(=O)C2CC(=O)N(c3cc(C)ccc3C)C2)cc1 (stereo unspecified)	none
Cc1c(-c2ccc(Cl)cc2)oc(=O)c2c(N)n(-c3ccccc3)nc12	Pemphigus Ab inh -17
CCN(c1ccc(N=Cc2c(O)n(Cc3ccc(OC)cc3)c(=O)c3ccccc23)cc1)C(C)C	Myeloid diff 2 active (no result: T cell HTS)
O=C(CSc1nnc(-c2ccccc2O)o1)Oc1ccc(OCc2ccccc2)cc1	Myeloid diff 2 active (no result: Pemphigus Ab inh)
COC(=O)c1ccc(NC(=O)C2CC(=O)N(c3ccc(C)cc3)C2)cc1 (stereo unspecified)	Pemphigus Ab inh -24.7
COc1ccc(C)cc1NC(=O)c1nnn(Cc2cccc(C(F)(F)F)c2)c1N	Myeloid diff 2 active
Cc1cccc(C)c1NC(=O)CN(C)C(=O)C1=COCCO1	none (no result: Pemphigus Ab inh)
CC(C)C[C@@H](CN)NC(=O)c1nc[nH]c1C(=O)N[C@@H](CC(C)C)C(=O)CNC[C@H](C)NC(=O)c1nc[nH]c1C(=O)N[C@@H](C)C(=O)O	none (no result: T cell HTS)
Cc1nn(C)cc1CN(C)Cc1ccc(OCC(O)CN2CCCCC2)cc1 (stereo unspecified)	Vif imaging 63.7
NC(N)=N/N=C(\N=Nc1ccccc1)c1ccc(Cl)cc1	Myeloid diff 2 inconclusive (no result: T cell HTS)
O=C/C(=C\Nc1ccccn1)c1nc2cc(Cl)ccc2o1	Myeloid diff 2 active, Vif imaging 61
C[C@H]1C[C@H]2[C@@H]3CCC4=CC(=O)C=C[C@]4(C)[C@@]3(Cl)[C@@H](O)C[C@]2(C)[C@@]1(O)C(=O)CO	Pemphigus Ab inh -13
COC(=O)c1sc2nc3c(cc2c1N)C(=O)CC(C)(C)C3	Pemphigus Ab inh 83.2
Cc1nnc(SCc2nc3ccccc3s2)n1-c1ccccc1	none
Cc1cccc(NC(=O)NN2CCN(C)CC2)c1C	none
CCOc1ccc(S(=O)(=O)Nc2cc(SCC(=O)O)c(O)c3ccccc23)cc1	none
NNC(=O)c1cc2c(N3CCC(Cc4ccccc4)CC3)ncnc2s1	Myeloid diff 2 active (no result: Pemphigus Ab inh)
COc1ccc(C2CC(c3ccccc3)=NN2c2ccc(/C=N/NC(=O)c3ccncc3)cc2)cc1 (stereo unspecified)	none (no result: Vif imaging)
COc1ccc(C(C(=O)NC(C)(C)C)N(Cc2ccccc2)C(=O)CCC(=O)Nc2cc(C)on2)cc1 (stereo unspecified)	none
O=C(c1cccnc1)N1CCN(c2ccccc2Cl)CC1	none (no result: Myeloid diff 2, Pemphigus Ab inh, Vif imaging)
CCCCNS(=O)(=O)c1cccc(NC(=O)[C@H]2C[C@H](O)[C@@H](CO)O2)c1	none (no result: T cell HTS, Pemphigus Ab inh)
COc1ccc(NC(=O)c2oc3ccccc3c2NC(=O)COc2ccccc2OC)c(OC)c1	none
CCSc1nnc(NC(=O)CSc2nnc(CNC(=O)c3ccc(OC)cc3)o2)s1	Pemphigus Ab inh -2.6
CC(C)(C)NC(=O)C(c1ccncc1)N(C(=O)Cn1nnc(-c2ccc(F)cc2)n1)c1ccccc1F (stereo unspecified)	Vif imaging 60.5 (no result: T cell HTS)
O=C(O)c1ccc2c(c1)S(=O)(=O)c1cc(N3CCN(c4cnccn4)CC3)ccc1C2=O	none (no result: T cell HTS)
CCOC(=O)C1=C(C)N=c2sc(=Cc3cc(Cl)c(OCC(=O)O)c(OC)c3)c(=O)n2C1c1ccccc1Cl (stereo unspecified)	Myeloid diff 2 active (no result: T cell HTS, Pemphigus Ab inh)
COc1ccc(S(=O)(=O)c2c(N)n(Cc3ccco3)c3nc4ccccc4nc23)cc1	Myeloid diff 2 active
Cc1ccccc1NC(=O)c1ccc([N+](=O)[O-])o1	none
O=C1Nc2ccccc2Oc2cc([N+](=O)[O-])cc(Oc3ccccc3)c21	Myeloid diff 2 active
O=C(C[C@H]1C[C@H](C(=O)N2CCCCC2)[C@@]2(CCc3ccccc3)c3[nH]c4ccc(Cl)cc4c3CCN2C1=O)NCc1cccc(C(F)(F)F)c1	none (no result: T cell HTS)
CCN(CC)C(=O)C1=C(C)N(Cc2ccc(C(C)(C)C)cc2)C(=O)C(CC(=O)NC(c2ccccc2)c2ccccc2)C1 (stereo unspecified)	none (no result: T cell HTS, Vif imaging)
COC(CNC(=O)C1CCN(C(=O)c2cc3oc(C)cc3n2Cc2c(F)cccc2Cl)CC1)OC	Vif imaging 54.8
O=C(c1ccc2ncsc2c1)N1CCN(c2cccc(C(F)(F)F)c2)CC1	Myeloid diff 2 active (no result: T cell HTS)
Cc1ccc(C(O)c2ncc(-c3ccccc3)[nH]2)c(C)c1 (stereo unspecified)	none (no result: T cell HTS, Pemphigus Ab inh, Vif imaging)
Cc1onc(-c2ccccc2Cl)c1C(=O)N(Cc1ccccc1)C(C)C	none
O=C(Nc1cccnc1Cl)c1ccc2c(Cl)c3c(nc2c1)CCC3	none (no result: T cell HTS)
Cc1cc(Oc2ccccc2F)nc(NCc2ccccc2)n1	Pemphigus Ab inh -3.2 (no result: T cell HTS, Vif imaging)
COc1ccc2nc(NC(=O)CSc3nc4cccnc4n3C)sc2c1	Pemphigus Ab inh 83.6
CC1(C)C2CC[C@]3(C)C(CC=C4[C@@H]5C[C@@](C)(CO)[C@@H](O)C[C@]5(C(=O)O)CC[C@]43C)[C@@]2(C)CC[C@@H]1O (stereo partly specified)	Vif imaging 67 (no result: Pemphigus Ab inh)
CCN1CCc2c(sc(NC(=O)c3ccc(S(=O)(=O)N(C)c4ccccc4)cc3)c2C(=O)NC)C1	Myeloid diff 2 active (no result: Vif imaging)
O=C(NC(Cc1c[nH]c2ccccc12)C(=O)O)OCC1c2ccccc2-c2ccccc21 (stereo unspecified)	none (no result: T cell HTS, Pemphigus Ab inh)
COc1ccccc1OC(=O)CCc1nc2ccccc2s1	Myeloid diff 2 active
CN(NC1OC(=O)c2ccccc21)c1ccc(C(F)(F)F)cc1[N+](=O)[O-] (stereo unspecified)	Pemphigus Ab inh 83.8
